Consider 37 compounds from ChEMBL document CHEMBL3407478, “Development of a series of aryl pyrimidine kynurenine monooxygenase inhibitors as potential therapeutic agents for the treatment of Huntington's disease” (J Med Chem, 2015).

Converted amounts (≈) assume the structure as drawn.

A short description of series [1]: Lipophilicity, log P of the compound at pH 7. Format: physicochemical. Particulars: buffer.
The target of series [2] is T1, Kynurenine 3-monooxygenase (Homo sapiens, UniProt O15229). Description: Inhibition of human KMO assessed as conversion of kynurenine to 3-hydroxykynurenine by LC-MS/MS analysis.
Series [3] can be described thus: Aqueous solubility of the compound. The class given is physicochemical.
In series [4] the test system is Liver microsome. Put plainly: Intrinsic clearance in human liver microsomes assessed per mg of protein. Format: ADME. Further details: unit not given here. In short, it runs like this:
(§1)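 Stability assessed in human, rat and mouse liver microsomes; intrinsic clearance expressed per mg microsomal protein.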
A general note: Liver microsomes are vesicles of endoplasmic reticulum, rich in cytochrome P450 enzymes.

The test system of series [5] is Liver microsome. Description: Intrinsic clearance in rat liver microsomes assessed per mg of protein. Format: ADME. Further details: unit not given here. A digest of the protocol: as §1
Series [6] in a line: Permeability from basolateral to apical side in human Caco2 cells. The class given is ADME, cell-based. Particulars: Caco-2, read-out: permeability. Background: Caco-2 cells form a polarised layer with tight junctions and transporters.
Series [7] is described as follows: Permeability from apical to basolateral side in human Caco2 cells. The class given is ADME, cell-based. The following applies: Caco-2, read-out: permeability.
The test system of a further series is Liver. Description: Intrinsic clearance in mouse liver microsomes assessed per mg of protein. The class given is ADME. More on the design: unit not given here. A digest of the protocol:
as §1

For series [8], the target named is T2, Kynurenine 3-monooxygenase (Rattus norvegicus, UniProt O88867). Description: Inhibition of KMO in rat microglia cells. The class given is cell-based. A digest of the protocol: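 Freshly isolated neonatal rat microglial cultures, induced to express KMO by a pro-inflammatory protocol. Exogenous KYN added; conversion to 3-HK monitored by mass spectrometry.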

For series [9], the target named is Kynurenine 3-monooxygenase (Mus musculus, UniProt Q91WN4). Put plainly: Inhibition of mouse KMO assessed as conversion of kynurenine to 3-hydroxykynurenine by LC-MS/MS analysis. In short, it runs like this:
(§2)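 Mitochondrial fractions from mouse or rat liver tissue used as KMO source. Conversion of kynurenine to 3-hydroxykynurenine quantified by LC-MS/MS; IC50 averaged from triplicate tests.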

Series [10] concerns the target T2, Kynurenine 3-monooxygenase. Put plainly: Inhibition of rat KMO assessed as conversion of kynurenine to 3-hydroxykynurenine by LC-MS/MS analysis. In short, it runs like this:
as §2

The target of series [11] is T1, Kynurenine 3-monooxygenase. Description: Inhibition of KMO in human PBMC.
For series [12], the target named is T1, Kynurenine 3-monooxygenase. Put plainly: Inhibition of human KMO transfected in CHO cells assessed as conversion of kynurenine to 3-hydroxykynurenine by LC-MS/MS analysis. The class given is cell-based.
Series [13] deals with T1, Kynurenine 3-monooxygenase. Description: Inhibition of KMO (unknown origin).

Kynurenine 3-monooxygenase (Mus musculus, UniProt Q91WN4), sequence (Q91WN4 whole entry): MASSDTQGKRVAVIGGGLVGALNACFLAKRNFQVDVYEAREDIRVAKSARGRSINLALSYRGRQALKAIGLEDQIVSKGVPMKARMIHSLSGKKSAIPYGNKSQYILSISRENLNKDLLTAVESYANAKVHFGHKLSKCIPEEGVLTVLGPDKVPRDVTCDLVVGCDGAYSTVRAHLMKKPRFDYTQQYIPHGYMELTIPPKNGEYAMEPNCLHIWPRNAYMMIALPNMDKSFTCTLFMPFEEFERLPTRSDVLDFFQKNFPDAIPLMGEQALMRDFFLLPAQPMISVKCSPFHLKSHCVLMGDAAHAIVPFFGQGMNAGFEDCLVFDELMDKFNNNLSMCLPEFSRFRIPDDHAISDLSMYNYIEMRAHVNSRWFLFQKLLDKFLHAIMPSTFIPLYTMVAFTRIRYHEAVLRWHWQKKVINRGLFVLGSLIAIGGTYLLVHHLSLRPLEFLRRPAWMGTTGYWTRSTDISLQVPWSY
T2 sequence (O88867 whole entry): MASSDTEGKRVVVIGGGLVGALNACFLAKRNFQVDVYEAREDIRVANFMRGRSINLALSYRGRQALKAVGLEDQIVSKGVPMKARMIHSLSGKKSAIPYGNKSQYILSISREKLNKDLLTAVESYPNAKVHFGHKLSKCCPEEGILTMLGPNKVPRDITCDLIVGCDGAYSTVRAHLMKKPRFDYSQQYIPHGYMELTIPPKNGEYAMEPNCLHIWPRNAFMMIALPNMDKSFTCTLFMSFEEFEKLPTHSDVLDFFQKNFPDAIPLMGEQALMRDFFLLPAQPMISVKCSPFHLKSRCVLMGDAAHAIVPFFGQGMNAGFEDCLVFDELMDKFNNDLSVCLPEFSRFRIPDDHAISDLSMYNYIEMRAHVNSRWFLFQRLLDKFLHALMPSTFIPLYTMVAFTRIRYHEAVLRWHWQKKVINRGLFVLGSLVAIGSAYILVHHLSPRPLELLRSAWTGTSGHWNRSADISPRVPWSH
T1 sequence (O15229 whole entry): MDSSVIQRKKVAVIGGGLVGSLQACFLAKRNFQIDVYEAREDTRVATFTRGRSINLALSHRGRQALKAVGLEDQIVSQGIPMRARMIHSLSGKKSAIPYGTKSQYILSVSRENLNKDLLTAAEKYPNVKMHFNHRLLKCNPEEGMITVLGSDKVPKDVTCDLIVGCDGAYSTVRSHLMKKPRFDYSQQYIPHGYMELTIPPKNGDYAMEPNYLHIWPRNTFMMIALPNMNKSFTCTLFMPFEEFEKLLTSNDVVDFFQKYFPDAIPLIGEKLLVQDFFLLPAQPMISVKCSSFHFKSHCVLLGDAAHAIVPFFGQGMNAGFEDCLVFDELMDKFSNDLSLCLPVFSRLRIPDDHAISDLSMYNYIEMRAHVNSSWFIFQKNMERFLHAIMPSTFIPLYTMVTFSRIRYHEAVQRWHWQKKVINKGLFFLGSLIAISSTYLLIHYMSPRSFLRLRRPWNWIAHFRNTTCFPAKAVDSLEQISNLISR

In the case of `O=C(O)c1cc(-c2ccccc2)ncn1`, the logD (as a rule, the decadic logarithm of the distribution of all forms, ionised or not, between an organic phase and buffer at a given pH) in series [1] was -0.98.
On to `COc1cc(-c2cc(C(=O)O)ncn2)ccc1Cl`, for which, in [1], the logD is 0.59.
Regarding `CS(=O)(=O)Nc1cc(-c2ccc(Cl)c(Cl)c2)ncn1`, the IC50 (in general, the concentration needed to halve the response being measured) in series [2] is above 10000 nM.
The same measure, in the same setting: then `O=c1[nH]ccn1-c1cc(-c2ccc(Cl)c(Cl)c2)ncn1`, with above 10000 nM.
As to `O=C(O)c1cc(-c2cc(Cl)c3occc3c2)ncn1`, the solubility (commonly the concentration that dissolves in the medium under given conditions) in series [3] came out at 820 µg/mL (≈ 2.99 mM). In addition, the CLH in the series on Liver microsome [4], in the series on Liver microsome [5] and in the series on Liver was below 0.02 in each case. Further, the logD in [1] was 0.85. Besides, the Papp B→A in [6] was 41 ×10⁻⁶ cm/s. The Papp A→B in [7] came to 21.9 ×10⁻⁶ cm/s.
With `O=C(O)c1cc(-c2ccc(Cl)c(Cl)c2)ncn1`, the IC50 in series [2] was found to be 0.6 nM; in [8] it was 105 nM; in series [9], 6 nM; in series [10], 3.2 nM; in series [11] it was 72 nM; in series [12], 33 nM. This compound also returned a solubility in series [3] of 740 µg/mL (≈ 2.75 mM). Also, the logD in series [1] was 1.12. Also, in series [6], the Papp B→A worked out at 32.4 ×10⁻⁶ cm/s. Also, the Papp A→B in series [7] was 41.4 ×10⁻⁶ cm/s.
As to `O=C(O)c1cc(-c2ccc(OC3CCCC3)c(Cl)c2)ncn1`, the solubility in series [3] was above 1000 µg/mL. In addition, the CLH in the series on Liver microsome [4], in the series with Liver microsome [5] and with Liver was below 0.02 throughout. For the same compound, the logD in series [1] amounted to 2.18. Besides, the Papp B→A in series [6] worked out at 16.7 ×10⁻⁶ cm/s. Further, in series [7], the Papp A→B came to 20.5 ×10⁻⁶ cm/s.
In series [1], `O=C(O)c1cc(-c2cccc(C(F)(F)F)c2)ncn1` came in with a logD of 0.36.
Same read-out and setting: for `O=C(O)c1cc(-c2ccc(Cl)c(F)c2)ncn1` the value was 0.4; for `O=C(O)c1cc(-c2ccc(F)c(Cl)c2)ncn1`, 0.41.
With `O=C(O)c1cc(-c2cccc(Cl)c2F)ncn1`, in series [1], the logD is -0.34.
On the same count and under the same terms, then `O=C(O)c1cc(-c2ccc(C(F)(F)F)c(Cl)c2)ncn1`, with 1.35.
In the case of `O=C(O)c1cc(-c2ccc(OC(F)(F)F)c(Cl)c2)ncn1`, the IC50 in series [8] was above 1000 nM; in [10], 17 nM. In addition, the solubility in series [3] is above 1000 µg/mL. In addition, the CLH in the series on Liver microsome [4], with Liver microsome [5] and in the series with Liver was below 0.02 throughout. The logD in series [1] amounted to 1.77. In series [6], the Papp B→A turned out to be 17.1 ×10⁻⁶ cm/s. Besides, in [7], the Papp A→B turned out to be 10.5 ×10⁻⁶ cm/s.
Consider `Clc1ccc(-c2cc(-n3ccnc3)ncn2)cc1Cl`, for which the IC50 in series [2] is above 10000 nM.
Turning to `O=C(O)[C@H]1C[C@@H]1C(=O)c1ccc(Cl)c(Cl)c1`, the IC50 in series [13] was 20 nM.
Regarding `O=C(O)c1cc(-c2ccc(Cl)cc2F)ncn1`, the logD in series [1] turned out to be 0.44.
Consider `CC(C)Oc1ccc(-c2cc(C(=O)O)ncn2)cc1Cl`, for which, in series [3], the solubility was above 1000 µg/mL. Moreover, the CLH with Liver microsome [4], in the series on Liver microsome [5] and in the series with Liver was below 0.02 in each case. The compound further displayed a logD in [1] of 1.28. The Papp B→A in series [6] was found to be 21.2 ×10⁻⁶ cm/s. Also, in series [7], the Papp A→B was 16.5 ×10⁻⁶ cm/s.
Regarding `Clc1ccc(-c2cc(-n3cccn3)ncn2)cc1Cl`, the IC50 in series [2] was above 10000 nM.
`O=C(O)c1cc(-c2ccc(OC3CCCCC3)c(Cl)c2)ncn1`: the solubility in [3] stood at 500 µg/mL (≈ 1.5 mM). Besides, the CLH in the series on Liver microsome [4], in the series on Liver microsome [5] and in the series on Liver was below 0.02 each time.
Consider `O=C(O)c1cc(-c2ccc(F)c(F)c2)ncn1`, for which the half-maximal inhibitory concentration (IC50) in series [8] is 86 nM; in series [9], 1.5 nM; in [10], 2 nM. In series [3], this compound gave a solubility above 1000 µg/mL. In [1], this compound registered a logD of -0.45. Besides, the Papp B→A in series [6] was 26 ×10⁻⁶ cm/s. In addition, the Papp A→B in series [7] was determined as 13.6 ×10⁻⁶ cm/s.
For `Cn1nnc(-c2cc(-c3ccc(Cl)c(Cl)c3)ncn2)n1`, the IC50 in series [2] was above 10000 nM.
For `O=C(O)c1cc(-c2cccc(F)c2)ncn1`, in [1], the logD was -0.8.
On the same count and under the same terms, then `Cc1cccc(-c2cc(C(=O)O)ncn2)c1`, with -0.19.
The same measure, in the same setting: for `O=C(O)c1cc(-c2cc(Cl)cc(Cl)c2)ncn1` the value was 1.15; for `O=C(O)c1cc(-c2ccc(F)c(C(F)(F)F)c2)ncn1`, 0.45.
On the same count and under the same terms, then `Cc1ccc(-c2cc(C(=O)O)ncn2)cc1F`, with -0.33.
`O=C(O)c1cc(-c2ccc(OCC3CC3)c(Cl)c2)ncn1`: the solubility in series [3] is above 1000 µg/mL. Also, the CLH in the series with Liver microsome [4], in the series with Liver microsome [5] and in the series on Liver was below 0.02 in each case.
With `Cn1ccn(-c2cc(-c3ccc(Cl)c(Cl)c3)ncn2)c1=O`, in series [2], the IC50 is above 10000 nM.
The compound `COc1ccc(-c2cc(C(=O)O)ncn2)cc1Cl` registered a solubility in series [3] above 1000 µg/mL. The logD in series [1] was 0.28. The Papp B→A in series [6] is 31.3 ×10⁻⁶ cm/s. Further, in series [7], the Papp A→B came out at 15.8 ×10⁻⁶ cm/s.
`O=C(Nc1cc(-c2ccc(Cl)c(Cl)c2)ncn1)c1ccccc1`: the IC50 in [2] is above 10000 nM.
On to `O=C(O)c1cc(-c2ccc(Cl)cc2)ncn1`, for which, in [1], the logD is -0.11.
Regarding `CC(=O)Nc1cc(-c2ccc(Cl)c(Cl)c2)ncn1`, in series [2], the IC50 is above 10000 nM.
In [1], `O=C(O)c1cc(-c2ccc(F)cc2F)ncn1` returned a logD of -0.88.
In turn, `O=C(O)c1cc(-c2ccc(OC3COC3)c(Cl)c2)ncn1` gave a solubility in series [3] above 1000 µg/mL. For the same compound, the CLH with Liver microsome [4], with Liver microsome [5] and with Liver was below 0.02 throughout.
For `Cc1ccc(-c2cc(C(=O)O)ncn2)cc1Cl`, the IC50 in series [8] amounted to 100 nM; in series [9] it was 6.2 nM; in series [10], 4.1 nM. Moreover, in series [3], the solubility is above 1000 µg/mL. The logD in series [1] was determined as 0.8. The Papp B→A in series [6] is 35.3 ×10⁻⁶ cm/s. The Papp A→B in [7] came to 24 ×10⁻⁶ cm/s.
`O=C(O)c1cc(-c2cccc(Cl)c2)ncn1` had a logD in series [1] of 0.12.
As to `O=C(O)c1cc(-c2ccc(OC3CCC3)c(Cl)c2)ncn1`, the solubility in series [3] was above 1000 µg/mL. The CLH in the series with Liver microsome [4], in the series with Liver microsome [5] and in the series on Liver was below 0.02 throughout. Besides, in series [1], the logD amounted to 1.19.
